# From ChEMBL document CHEMBL3877264, “Quinolidene-rhodanine conjugates: Facile synthesis and biological evaluation” (Eur J Med Chem, 2017)
# Assays:
# Type in all cases: functional
# [1] = test system: Escherichia coli; assay: Antibacterial activity against Escherichia coli NCIM 2688 measured after 8 hrs; conditions: NCIM 2688, 8 h
# Method in brief: (§1)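 Bacteria grown in LB at 37 °C and 180 rpm to OD 1. Compounds added to wells, then 0.1% inoculum of 1 OD culture (620 nm). Growth read as OD at 620 nm after 8 h for gram-negative and after 12 h for gram-positive strains.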
# [2] = test system: Pseudomonas fluorescens; assay: Antibacterial activity against Pseudomonas fluorescens NCIM 2036 measured after 8 hrs; conditions: NCIM 2036, 8 h; method in brief: as §1
# [3] = test system: Staphylococcus aureus; assay: Antibacterial activity against of Staphylococcus aureus NCIM 2010 measured after 12 hrs; conditions: NCIM 2010, 12 h; method in brief: as §1
# [4] = test system: Bacillus subtilis; assay: Antibacterial activity against Bacillus subtilis NCIM 2079 measured after 12 hrs; conditions: NCIM 2079, 12 h; method in brief: as §1
# [5] = Antifungal activity against Fusarium oxysporum NCIM 1332 by standard agar method
# Method in brief: (§2)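 MICs determined by standard agar method; DMSO as solvent control.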
# [6] = test system: Staphylococcus aureus; assay: Growth inhibition of Staphylococcus aureus NCIM 2010 at 30 ug/ml measured after 12 hrs relative to control; conditions: NCIM 2010, 12 h, read-out: GI; method in brief: as §1
# [7] = test system: Bacillus subtilis; assay: Growth inhibition of Bacillus subtilis NCIM 2079 at 30 ug/ml measured after 12 hrs relative to control; conditions: NCIM 2079, 12 h, read-out: GI; method in brief: as §1
# [8] = test system: Staphylococcus aureus; assay: Growth inhibition of Staphylococcus aureus NCIM 2010 at 10 ug/ml measured after 12 hrs relative to control; conditions: NCIM 2010, 12 h, read-out: GI; method in brief: as §1
# [9] = test system: Staphylococcus aureus; assay: Growth inhibition of Staphylococcus aureus NCIM 2010 at 3 ug/ml measured after 12 hrs relative to control; conditions: NCIM 2010, 12 h, read-out: GI; method in brief: as §1
# [10] = test system: Bacillus subtilis; assay: Growth inhibition of Bacillus subtilis NCIM 2079 at 10 ug/ml measured after 12 hrs relative to control; conditions: NCIM 2079, 12 h, read-out: GI; method in brief: as §1
# [11] = test system: Bacillus subtilis; assay: Growth inhibition of Bacillus subtilis NCIM 2079 at 3 ug/ml measured after 12 hrs relative to control; conditions: NCIM 2079, 12 h, read-out: GI; method in brief: as §1
# [12] = test system: Escherichia coli; assay: Growth inhibition of Escherichia coli NCIM 2688 at 30 ug/ml measured after 8 hrs relative to control; conditions: NCIM 2688, 8 h, read-out: GI; method in brief: as §1
# [13] = test system: Escherichia coli; assay: Growth inhibition of Escherichia coli NCIM 2688 at 10 ug/ml measured after 8 hrs relative to control; conditions: NCIM 2688, 8 h, read-out: GI; method in brief: as §1
# [14] = test system: Escherichia coli; assay: Growth inhibition of Escherichia coli NCIM 2688 at 3 ug/ml measured after 8 hrs relative to control; conditions: NCIM 2688, 8 h, read-out: GI; method in brief: as §1
# [15] = test system: Pseudomonas fluorescens; assay: Growth inhibition of Pseudomonas fluorescens NCIM 2036 at 30 ug/ml measured after 8 hrs relative to control; conditions: NCIM 2036, 8 h, read-out: GI; method in brief: as §1
# [16] = test system: Pseudomonas fluorescens; assay: Growth inhibition of Pseudomonas fluorescens NCIM 2036 at 10 ug/ml measured after 8 hrs relative to control; conditions: NCIM 2036, 8 h, read-out: GI; method in brief: as §1
# [17] = test system: Pseudomonas fluorescens; assay: Growth inhibition of Pseudomonas fluorescens NCIM 2036 at 3 ug/ml measured after 8 hrs relative to control; conditions: NCIM 2036, 8 h, read-out: GI; method in brief: as §1
# [18] = test system: Mycobacterium tuberculosis; assay: Growth inhibition of Mycobacterium bovis BCG ATCC 35743 at dormant stage at 30 ug/ml measured after 12 days by nitrate reductase dye based two fold dilution method relative to control; conditions: BCG str. ATCC 35743, 288 h, read-out: GI
# Method in brief: (§3)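 M. bovis BCG was grown in Dubos medium and assayed in Mycobacterium pheli minimal medium (pH 6.6), with compounds from DMSO stocks. Incubation lasted 8 days for active and 12 days for dormant cultures. Viability was read by nitrate reductase at 540 nm against cell-free blanks, with vehicle set as 100% growth. Primary screen was at 30, 10 and 3 µg/ml, in triplicate, mean ± SD. MIC was taken from dose-response curves.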
# [19] = test system: Mycobacterium tuberculosis; assay: Growth inhibition of Mycobacterium bovis BCG ATCC 35743 at dormant stage at 10 ug/ml measured after 12 days by nitrate reductase dye based two fold dilution method relative to control; conditions: BCG str. ATCC 35743, 288 h, read-out: GI; method in brief: as §3
# [20] = test system: Mycobacterium tuberculosis; assay: Growth inhibition of Mycobacterium bovis BCG ATCC 35743 at dormant stage at 3 ug/ml measured after 12 days by nitrate reductase dye based two fold dilution method relative to control; conditions: BCG str. ATCC 35743, 288 h, read-out: GI; method in brief: as §3
# [21] = test system: Mycobacterium tuberculosis; assay: Growth inhibition of Mycobacterium bovis BCG ATCC 35743 at active stage measured after 8 days by nitrate reductase dye based two fold dilution method; conditions: BCG str. ATCC 35743, 192 h; method in brief: as §3
# [22] = test system: Mycobacterium tuberculosis; assay: Growth inhibition of Mycobacterium tuberculosis H37Ra ATCC 25177 at dormant stage measured after 12 days by XTT dye based two fold dilution method; conditions: H37Ra ATCC 25177, 288 h
# Method in brief: (§4)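 MTB H37Ra was grown in Dubos medium, then exposed in Mycobacterium pheli minimal medium (pH 6.6) to compounds dissolved in DMSO. The assay ended on day 8 (active) or day 12 (dormant). Viable cells were measured by XTT reduction menadione assay at 470 nm, blank-corrected, relative to vehicle control. Triplicates were expressed as mean ± SD. MIC came from dose-response curves.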
# [23] = test system: Mycobacterium tuberculosis; assay: Growth inhibition of Mycobacterium bovis BCG ATCC 35743 at dormant stage measured after 12 days by nitrate reductase dye based two fold dilution method; conditions: BCG str. ATCC 35743, 288 h; method in brief: as §3
# [24] = test system: Mycobacterium tuberculosis; assay: Growth inhibition of Mycobacterium tuberculosis H37Ra ATCC 25177 at active stage measured after 8 days by XTT dye based two fold dilution method; conditions: H37Ra ATCC 25177, 192 h; method in brief: as §4
# [25] = test system: Candida albicans; assay: Antifungal activity against Candida albicans NCIM 3471 by standard agar method; method in brief: as §2
# [26] = test system: Aspergillus niger; assay: Antifungal activity against Aspergillus niger NCIM 1196 by standard agar method; method in brief: as §2
# [27] = Antifungal activity against Cryptococcus neoformans NCIM 576 by standard agar method; method in brief: as §2
# [28] = test system: Aspergillus flavus; assay: Antifungal activity against Aspergillus flavus NCIM 539 by standard agar method; method in brief: as §2
SMILES,MIC [1],MIC [2],MIC [3],MIC [4],MIC [5],inhibition of growth at 30 µg/mL [6],inhibition of growth at 30 µg/mL [7],inhibition of growth at 10 µg/mL [8],inhibition of growth at 3 µg/mL [9],inhibition of growth at 10 µg/mL [10],inhibition of growth at 3 µg/mL [11],inhibition of growth at 30 µg/mL [12],inhibition of growth at 10 µg/mL [13],inhibition of growth at 3 µg/mL [14],inhibition of growth at 30 µg/mL [15],inhibition of growth at 10 µg/mL [16],inhibition of growth at 3 µg/mL [17],MIC [25],MIC [26],MIC [27],also measured
NC[C@H]1O[C@H](O[C@H]2[C@H](O)[C@@H](O[C@H]3O[C@H](CO)[C@@H](O)[C@H](N)[C@H]3O)[C@H](N)C[C@@H]2N)[C@H](O)[C@@H](O)[C@@H]1O [KANAMYCIN],0.67 µg/mL,0.012 µg/mL,16 µg/mL,0.25 µg/mL,–,–,–,–,–,–,–,–,–,–,–,–,–,–,–,–,–
O=C(O)CN1C(=O)/C(=C/c2cc3ccccc3nc2Cl)SC1=S,> 30 µg/mL,> 30 µg/mL,> 30 µg/mL,> 30 µg/mL,125 µg/mL,-7.84%,-22.6%,-8.62%,-17.2%,-24.5%,-12%,-12.1%,-8.37%,-10.4%,13.8%,-75.5%,-16.1%,125 µg/mL,100 µg/mL,100 µg/mL,inhibition of growth at 30 µg/mL [18]: 34.2%; inhibition of growth at 10 µg/mL [19]: 32.9%; inhibition of growth at 3 µg/mL [20]: 23.5%; IC50 [21]: > 30 µg/mL; IC90 [21]: > 30 µg/mL; IC50 [22]: > 30 µg/mL; IC90 [22]: > 30 µg/mL; IC50 [23]: > 30 µg/mL; IC90 [23]: > 30 µg/mL; IC50 [24]: > 30 µg/mL; IC90 [24]: > 30 µg/mL
Clc1ccc(COC(Cn2ccnc2)c2ccc(Cl)cc2Cl)c(Cl)c1 (stereo not given) [MICONAZOLE],–,–,–,–,25 µg/mL,–,–,–,–,–,–,–,–,–,–,–,–,25 µg/mL,25 µg/mL,25 µg/mL,MIC [28]: 12.5 µg/mL
CC1(C)S[C@@H]2[C@H](NC(=O)[C@H](N)c3ccccc3)C(=O)N2[C@H]1C(=O)O [AMPICILLIN],0.41 µg/mL,2.83 µg/mL,0.12 µg/mL,5.89 µg/mL,–,–,–,–,–,–,–,–,–,–,–,–,–,–,–,–,–
COc1ccc2cc(/C=C3\SC(=S)N(CCC(=O)O)C3=O)c(Cl)nc2c1,> 30 µg/mL,> 30 µg/mL,> 30 µg/mL,> 30 µg/mL,–,-17.3%,0.458%,-12.1%,-13%,-0.582%,-3.95%,6.84%,13.7%,2.29%,-33.9%,-3.31%,-62.2%,150 µg/mL,200 µg/mL,150 µg/mL,inhibition of growth at 30 µg/mL [18]: 11.3%; inhibition of growth at 10 µg/mL [19]: 16.9%; inhibition of growth at 3 µg/mL [20]: 14.1%; IC50 [21]: > 30 µg/mL; IC90 [21]: > 30 µg/mL; IC50 [22]: > 30 µg/mL; IC90 [22]: > 30 µg/mL; IC50 [23]: > 30 µg/mL; IC90 [23]: > 30 µg/mL; IC50 [24]: > 30 µg/mL; IC90 [24]: > 30 µg/mL; MIC [28]: 100 µg/mL
